Data as given in paper PMC7501955 (Drug Design, Development and Therapy, 2020).

Test system: duck HBV (DHBV)
Assay: Antiviral efficacy in a duck HBV model, serum DHBV DNA by quantitative PCR
Assay type: in vivo, Pekin ducklings
Conditions: DHBV-infected ducks, 50 mg/kg 3TC; for Serum DHBV DNA: P<0.001
How it was run: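 Pekin ducklings were infected with DHBV-positive duck serum and assayed for DNA load 7 days later (T0). Groups of five received test compound at 25, 50 or 100 mg/kg by oral gavage for 14 days. Controls were saline (negative) and 3TC 50 mg/kg once daily (positive). Serum DHBV DNA was measured by qPCR on treatment days 0, 7, 14 and 3 days after stopping; mean ± SD.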

## Nc1ccn([C@@H]2CS[C@H](CO)O2)c(=O)n1 [3TC, lamivudine]
T7
  Reduction of serum DHBV DNA compared to vehicle controls: up to 2 log10
T7 (day 7 of treatment)
  Serum DHBV DNA: significantly inhibited
T14 (day 14 of treatment)
  Serum DHBV DNA: significantly inhibited
